Results on four compounds are retold here after paper PMC9044198 (RSC Advances, 2021).

Assay [1] concerns the target T1, α-glucosidase (Saccharomyces cerevisiae, UniProt P53341). The conditions noted are these: reported in the literature; cited from earlier work.
The target in assay [2] is α-glucosidase (Saccharomyces cerevisiae, EC 3.2.1.20) (Saccharomyces cerevisiae, UniProt P53341). The experiment in a line: Assay of α-glucosidase inhibitory activity. The conditions noted are these: for inhibitory effect on α-glucosidase (in words): 1-deoxynojirimycin as control. The assay is classed as biochemical.
α-glucosidase (Saccharomyces cerevisiae, EC 3.2.1.20), sequence (P53341 whole entry): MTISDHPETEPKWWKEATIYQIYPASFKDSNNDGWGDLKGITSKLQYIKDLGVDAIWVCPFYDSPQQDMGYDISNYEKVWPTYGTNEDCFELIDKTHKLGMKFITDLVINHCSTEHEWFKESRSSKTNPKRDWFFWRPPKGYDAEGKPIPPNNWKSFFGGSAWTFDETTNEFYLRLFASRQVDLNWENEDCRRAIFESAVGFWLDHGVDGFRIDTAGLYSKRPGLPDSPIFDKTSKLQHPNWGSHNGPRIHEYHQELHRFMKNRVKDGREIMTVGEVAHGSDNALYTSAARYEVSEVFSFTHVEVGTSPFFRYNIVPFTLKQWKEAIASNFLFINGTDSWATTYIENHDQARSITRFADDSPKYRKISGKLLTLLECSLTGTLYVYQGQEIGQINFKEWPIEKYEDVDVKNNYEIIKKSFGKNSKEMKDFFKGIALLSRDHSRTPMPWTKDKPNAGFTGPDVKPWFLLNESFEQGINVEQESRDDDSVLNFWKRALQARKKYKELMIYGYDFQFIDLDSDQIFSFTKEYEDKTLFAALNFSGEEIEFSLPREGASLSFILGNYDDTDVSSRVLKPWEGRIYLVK
The target in assay [3] is T1, α-glucosidase. In words: Inhibitory kinetic analysis. It is filed as biochemical.
Assay [4] has as its target T1, α-glucosidase. The experiment in a line: Fluorescence quenching and UV-Vis absorption spectra of α-glucosidase. The assay is classed as binding. The following applies: Stern–Volmer analysis and UV-Vis absorption spectra at 298 K. Put shortly:
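Tryptophan fluorescence was excited at 280 nm and emission recorded at 300–500 nm. Test compound (0–8.0 × 10−5 mol L−1) was added to α-glucosidase (1 U mL−1) and incubated 30 s at 298 K before reading. Data were fitted to the Stern–Volmer equation F0/F = 1 + Kqτ0[Q], with τ0 = 6.2 ns. The same method was run at 273, 298 and 310 K for thermodynamic parameters. UV-Vis spectra (200–600 nm) were taken of enzyme (1.0 × 10−5 mol L−1) with compound at 0–9.0 × 10−5 mol L−1.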

“Also recorded” adds a separate entry of the source. Where two headings read alike, the source gives them in different places.

T1 sequence (P53341 whole entry): as above

`OC[C@H]1NC[C@H](O)[C@@H](O)[C@@H]1O` [1-Deoxynojirimycin]: in assay [1], the “reversibility of α-glucosidase inhibition” value was “reversibly inhibit”.
A word on the IC50: it is the concentration that gives 50% inhibition. Higher therefore signals weaker potency. With `O=c1cc(-c2ccccc2)oc2cc(OCCCCCCCCN3C[C@H](O)[C@@H](O)[C@H](O)[C@H]3CO)cc(O)c12` [compound 5, 5-Hydroxy-2-phenyl-7-((8-((2R,3R,4R,5S)-3,4,5-trihydroxy-2-(hydroxymeth-yl)-piperidin-1-yl)octyl)oxy)-4H-chromen-4-one], in assay [2], it took 5.56 ± 0.24 µM to reach half-maximal inhibition (IC50) and the “inhibitory effect on α-glucosidase (in words)” value was “superior inhibition effects compared to 1-deoxynojirimycin”.
What is called Ki is the equilibrium dissociation constant of an inhibitor or competing ligand from its target. `O=c1cc(-c2ccccc2)oc2cc(OCCCCCCCCCCCN3C[C@H](O)[C@@H](O)[C@H](O)[C@H]3CO)cc(O)c12` [compound 6, 5-Hydroxy-2-phenyl-7-((11-((2R,3R,4R,5S)-3,4,5-trihydroxy-2-(hydroxymethyl)-piperidin-1-yl)undecyl)oxy)-4H-chromen-4-one]: in assay [2], half-maximal inhibition (IC50) required 0.51 ± 0.02 µM and the “inhibitory effect on α-glucosidase (in words)” value is on record as “superior inhibition effects compared to 1-deoxynojirimycin”. Besides, the “α-glucosidase inhibitory activity, fold higher than 1-deoxynojirimycin” value in assay [2] (ratio of IC50 values) was “up to 16 fold”. The compound also gave a Ki in assay [3] of 0.21 µM. In assay [3] (0.0, 0.5, 1.0 μM of compound, varying enzyme concentration), the “reversibility of α-glucosidase inhibition” value was “reversible”. In assay [3] (Lineweaver–Burk plot), the inhibition type entry was “mixed competitive; also recorded: mixed-type inhibitor; also recorded: mixed competition type”. Besides, the fluorescence quenching mechanism entry in assay [4] is listed as “static fluorescence quenching”.
`O=c1cc(-c2ccccc2)oc2cc(OCCCCCN3C[C@H](O)[C@@H](O)[C@H](O)[C@H]3CO)cc(O)c12` [compound 4, 5-Hydroxy-2-phenyl-7-((5-((2R,3R,4R,5S)-3,4,5-trihydroxy-2-(hydroxymeth-yl)-piperidin-1-yl)pentyl)oxy)-4H-chromen-4-one] displayed an IC50 in assay [2] greater than 100 µM.
